For six compounds, EC50, Activity and viability results are on record in ChEMBL document CHEMBL1157704, “Potent activity against K562 cells by polyamide-seco-CBI conjugates targeting histone H4 genes” (Bioorg Med Chem, 2010).

Calls of active or inactive are those of the source. The rule behind the calls is not given here.

For assay [1], the system named is K562. The assay can be described thus: Cytotoxicity against human K562 cells by MTS assay. Format: functional, cell-based. In short, it runs like this: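 Proliferation of K562 cells (ATCC, standard culture) was read as mitochondrial conversion of the MTS tetrazolium to formazan, using the CellTiter 96 Aqueous One reagent. EC50 was derived from these readings.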
(Tetrazolium dyes change colour on reduction, which living cells bring about.)

Assay [2] has as its system histone H4c gene fragment DNA (human). Kind of assay: Binding affinity to 5'-AGAAAA-3' sequence of 223 bp human histone H4c gene fragment DNA assessed as DNA alkylating activity at 50 to 100 nM after 15 hrs by PAGE.
The subject of assay [3] is K562. The assay can be described thus: Induction of apoptosis in human K562 cells assessed as viable cells at 250 nM after 48 hrs by annexin-V FITC and propidium iodide staining-based FACS analysis. Format: functional. The following applies: K562, 48 h, read-out: Activity. In short, it runs like this: (§1)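 Treated K562 cells […] stained with Annexin V-FITC/propidium iodide. Apoptosis was scored by two-dimensional flow cytometry at a core FACS facility.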

Assay [4] has as its system K562. Kind of assay: Induction of apoptosis in human K562 cells assessed as late apoptotic cells at 250 nM after 48 hrs by annexin-V FITC and propidium iodide staining-based FACS analysis. The format is functional. In short, it runs like this: as §1
In general terms: Flow cytometry measures light scatter and fluorescence of single cells or particles in a stream.

In assay [5] the test system is K562. Kind of assay: Induction of apoptosis in human K562 cells assessed as non-viable necrotic cells at 250 nM after 48 hrs by annexin-V FITC and propidium iodide staining-based FACS analysis. Format: functional. In short, it runs like this: as §1
In assay [6] the test system is K562. Kind of assay: Downregulation of histone H4E mRNA expression in human K562 cells at 250 nM after 48 hrs by real-time PCR analysis. The format is functional, cell-based. The method, boiled down:
(§2)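 Treated K562 cells were assayed by one-step real-time RT-PCR. Reverse transcription ran 50 °C for 10 min, then hot-start polymerase activation at 95 °C for 15 min. Cycling was 45 cycles of 95 °C 15 s, 55 °C 30 s and 72 °C 30 s. Levels were normalized to GAPDH mRNA; error shown as standard deviation.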
For orientation: Quantitative PCR measures a nucleic acid by following its amplification.

For assay [7], the system named is K562. Kind of assay: Cell cycle arrest in human K562 cells assessed as increase in accumulation at G2/M phase at 250 nM after 48 hrs propidium iodide staining-based FACS analysis. Format: functional. In short, it runs like this:
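K562 cells (ATCC, b3a2 Bcr-Abl) exposed to polyamide in culture medium and pelleted at 200g for 5 min. Pellets resuspended in PBS, fixed in prechilled 70% ethanol and stained with propidium iodide (50 µg/mL). DNA content read by flow cytometry as G0–G1, S and G2–M fractions; sub-2C DNA taken as fragmentation/apoptosis.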

The test system of assay [8] is K562. The assay can be described thus: Downregulation of histone H4C mRNA expression in human K562 cells at 250 nM after 48 hrs by real-time PCR analysis. Format: functional. In short, it runs like this: as §2
Assay [9] has as its system K562. The assay can be described thus: Induction of apoptosis in human K562 cells assessed as early apoptotic cells at 250 nM after 48 hrs by annexin-V FITC and propidium iodide staining-based FACS analysis. The format is functional. In short, it runs like this:
as §1

Regarding `CC(=O)Nc1cn(C)c(C(=O)Nc2cc(C(=O)Nc3cn(C)c(C(=O)Nc4cc(C(=O)NCCCC(=O)Nc5cn(C)c(C(=O)Nc6cc(C(=O)Nc7ccc8[nH]c(C(=O)N9CC(CCl)c%10c9cc(O)c9ccccc%109)cc8c7)n(C)c6)n5)n(C)c4)n3)n(C)c2)n1` (centres undefined), it took 33 nM to reach a half-maximal effect with K562 [1] (EC50). The result in assay [2] was Active.
For the compound `CN(C)CCCNC(=O)CCNC(=O)c1cc(NC(=O)c2cc(NC(=O)c3cc(NC(=O)c4cc(NC(=O)[C@@H](CCNC(=O)CCCc5ccc(N(CCCl)CCCl)cc5)NC(=O)c5nc(NC(=O)CCNC(=O)c6nc(NC(=O)c7nccn7C)cn6C)cn5C)cn4C)cn3C)cn2C)cn1C`, in the assay on K562 [3], the viability at 0.25 µM is 78.1%. Further, the Activity stood at 10.6% in the assay with K562 [4], 1.1% in the assay with K562 [5], 52% in the assay on K562 [8] and 10.3% in the assay with K562 [9]. For the same compound, the outcome in the assay with K562 [6] and in the assay with K562 [7] was Active. It took 300 nM to reach a half-maximal effect in the assay on K562 [1] (EC50).
`CC(=O)Nc1cc(C(=O)Nc2cc(C(=O)NCCC(=O)N[C@@H](CCNC(=O)c3cc(NC(=O)c4nc(NC(=O)CCNC(=O)c5nc(NC(C)=O)cn5C)cn4C)cn3C)C(=O)Nc3cn(C)c(C(=O)Nc4cc(C(=O)Nc5ccc6[nH]c(C(=O)N7CC(CCl)c8c7cc(O)c7ccccc87)cc6c5)n(C)c4)n3)n(C)c2)n(C)c1` (some centres undefined) yielded an EC50 with K562 [1] of 38 nM. For the same compound, the result in assay [2] was Active.
For the compound `CN(C)CCCNC(=O)CCNC(=O)c1cc(NC(=O)c2cc(NC(=O)c3cc(NC(=O)c4nc(NC(=O)[C@@H](CCNC(=O)CCCc5ccc(N(CCCl)CCCl)cc5)NC(=O)c5cc(NC(=O)c6cc(NC(=O)CCNC(=O)c7nccn7C)cn6C)cn5C)cn4C)cn3C)cn2C)cn1C`, in the assay with K562 [3], the viability at 0.25 µM stood at 76.8%. Besides, the Activity with K562 [4] is 9.12%; with K562 [5], 3.69%; with K562 [8], 81%; with K562 [9], 10.4%. Further, the result in the assay with K562 [6] and in the assay with K562 [7] was Active. Further, in the assay with K562 [1], the EC50 worked out at 81 nM.
Turning to `CC(=O)Nc1cc(C(=O)Nc2cc(C(=O)NCCC(=O)N[C@@H](CCNC(=O)c3cc(NC(=O)c4nc(NC(=O)c5cc(NC(=O)c6nc(NC(C)=O)cn6C)cn5C)cn4C)cn3C)C(=O)Nc3cn(C)c(C(=O)Nc4cc(C(=O)Nc5ccc6[nH]c(C(=O)N7CC(CCl)c8c7cc(O)c7ccccc87)cc6c5)n(C)c4)n3)n(C)c2)n(C)c1` (some centres undefined), the EC50 in the assay with K562 [1] was determined as 17 nM. The result in assay [2] was Active.
In the case of `CN(C)CCCNC(=O)CCNC(=O)c1cc(NC(=O)c2cc(NC(=O)c3cc(NC(=O)c4cc(NC(=O)[C@H](CCNC(=O)CCCc5ccc(N(CCCl)CCCl)cc5)NC(=O)c5nc(NC(=O)CCNC(=O)c6nc(NC(=O)c7nccn7C)cn6C)cn5C)cn4C)cn3C)cn2C)cn1C`, the viability at 0.25 µM in the assay on K562 [3] was determined as 83.4%. For the same compound, the Activity worked out at 8.88% in the assay with K562 [4], 1.39% in the assay on K562 [5] and 6.37% in the assay with K562 [9]. Further, the result in the assay with K562 [6] and in the assay on K562 [8] was inactive. For the same compound, the result with K562 [7] was Active.

One may read the EC50 as the concentration at which the effect is half-maximal.
